The subject of data set [1] is Staphylococcus aureus. Description: Bactericidal activity against methicillin-resistant Staphylococcus aureus N315 planktonic cell in in vitro pharmacokinetic/pharmacodynamic model assessed as decrease in bacterial count at 10 mg/kg every 24 hrs measured after 72 hrs. The format is functional. In a few lines: (§1)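 Biofilm reactor with polystyrene coupons. Conditioning: 24 h at 37°C in TSB with 1% glucose, then 16 h continuous flow of TSB with 10% glucose (30-min residence time). […] Coupons (biofilm cells, recovered by vortex/sonication) and medium (planktonic cells) sampled 0–72 h and plated on TSA. Limit of detection 2 log10 CFU/ml, extended to 1 by filtration. Duplicate models.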

Data set [2] concerns Staphylococcus aureus. Put plainly: Bactericidal activity against methicillin-resistant Staphylococcus aureus N315 in in vitro pharmacokinetic/pharmacodynamic model assessed as decrease in planktonic cell count at 10 mg/kg every 24 hrs measured after 48 hrs. The data set is classed as functional, organism-based. Also on record: dose 10 mg/kg. A digest of the protocol: as §1

Data set [3] deals with Staphylococcus aureus. Description: Antimicrobial activity against methicillin-susceptible Staphylococcus aureus SH1000 by CLSI broth microdilution method. The format is functional. In general terms: Dilution methods test growth across graded concentrations, often in twofold steps.
The test system of data set [4] is Staphylococcus aureus. Put plainly: Bactericidal activity against methicillin-resistant Staphylococcus aureus N315 in in vitro pharmacokinetic/pharmacodynamic model assessed as decrease in biofilm bacterial count at 10 mg/kg every 24 hrs measured after 72 hrs. The data set is classed as functional. A digest of the protocol:
as §1

Data set [5] relates to Staphylococcus aureus. Description: Bactericidal activity against methicillin-resistant Staphylococcus aureus N315 planktonic cell in in vitro pharmacokinetic/pharmacodynamic model assessed as decrease in bacterial count at 10 mg/kg every 24 hrs. The format is functional, organism-based. Also on record: dose 10 mg/kg. In a few lines: as §1
Data set [6] relates to Staphylococcus aureus. Put plainly: Antimicrobial activity against methicillin-resistant Staphylococcus aureus N315 by CLSI broth microdilution method. The data set is classed as functional.
Data set [7] in a line: Half life in Staphylococcus aureus in in vitro pharmacokinetic/pharmacodynamic model at 10 mg/kg every 24 hrs. The format is ADME, organism-based. Also on record: dose 10 mg/kg. In a few lines:
(§2)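 Biofilm reactor with polystyrene coupons, simulating human free-drug profiles in supplemented Mueller-Hinton broth (calcium 25 μg/ml, magnesium 12.5 μg/ml) after a 40-h biofilm conditioning phase. Vancomycin was measured by fluorescence polarization immunoassay (lower limit 2 μg/ml). […] Half-life, AUC and peak were derived by the trapezoidal method.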

The subject of data set [8] is Staphylococcus aureus. Put plainly: Bactericidal activity against Staphylococcus aureus in in vitro pharmacokinetic/pharmacodynamic model assessed as decrease in biofilm bacterial count at 10 mg/kg every 24 hrs. The data set is classed as functional. In a few lines:
(§3)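 MSSA SH1000 or MRSA N315 biofilm was conditioned for 40 h (24 h batch in 1% glucose TSB at 37°C, then 16 h flow in 10% glucose TSB) on polystyrene coupons. Simulated regimens ran 72 h in SMHB, duplicate models. Three coupons per time point (0–72 h) were saline-washed, vortexed and sonicated, and drop-plated on TSA. Reduction is log10 CFU/ml versus start; ≥3-log10 counts as bactericidal.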

The test system of data set [9] is Staphylococcus aureus. Put plainly: Bactericidal activity against Staphylococcus aureus in in vitro pharmacokinetic/pharmacodynamic model assessed as decrease in planktonic cell count at 10 mg/kg every 24 hrs. The format is functional. In a few lines:
(§4)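 Planktonic cells were sampled (≈1 ml) from the flow biofilm reactor at 0, 4, 8, 24, 32, 48, 56 and 72 h during simulated regimens in SMHB, with duplicate models. Samples were serially diluted or vacuum-filtered against carryover, spiral-plated on TSA, and grown 24 h at 37°C; detection limit 1–2 log10 CFU/ml. Bactericidal means a ≥3-log10 CFU/ml fall from the starting inoculum.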

In data set [10] the test system is Staphylococcus aureus. Put plainly: fCmax in Staphylococcus aureus in in vitro pharmacokinetic/pharmacodynamic model at 10 mg/kg every 24 hrs. The format is ADME, organism-based. Also on record: dose 10 mg/kg. A digest of the protocol: as §2
Data set [11] can be described thus: AUC (0 to 24 hrs) in Staphylococcus aureus in in vitro pharmacokinetic/pharmacodynamic model at 10 mg/kg every 24 hrs. The format is ADME, organism-based. Also on record: time < 24 hr, dose 10 mg/kg. In a few lines:
as §2

Data set [12] relates to Staphylococcus aureus. Put plainly: Antimicrobial activity against methicillin-susceptible Staphylococcus aureus SH1000 assessed as inhibition of bacterial biofilm formation by CLSI broth microdilution method. The data set is classed as functional.
In data set [13] the test system is Staphylococcus aureus. Description: fCmax in Staphylococcus aureus in in vitro pharmacokinetic/pharmacodynamic model at 250 mg every 12 hrs. The data set is classed as ADME, organism-based.
Data set [14] can be described thus: Half life in Staphylococcus aureus in in vitro pharmacokinetic/pharmacodynamic model at 250 mg every 12 hrs. The format is ADME, organism-based.
A short description of data set [15]: AUC (0 to 24 hrs) in Staphylococcus aureus in in vitro pharmacokinetic/pharmacodynamic model at 250 mg every 12 hrs. The data set is classed as ADME, organism-based. Also on record: dose 250 mg, time < 24 hr.
Data set [16] deals with Staphylococcus aureus. Put plainly: Bactericidal activity against Staphylococcus aureus in in vitro pharmacokinetic/pharmacodynamic model assessed as decrease in planktonic cell count at 400 mg every 24 hrs measured after 72 hrs. The data set is classed as functional. In a few lines:
as §4

For data set [17], the system named is Staphylococcus aureus. Put plainly: Bactericidal activity against Staphylococcus aureus in in vitro pharmacokinetic/pharmacodynamic model assessed as decrease in planktonic cell count at 400 mg every 24 hrs. The format is functional. In a few lines:
as §4

Data set [18] relates to Staphylococcus aureus. Put plainly: fCmax in Staphylococcus aureus in in vitro pharmacokinetic/pharmacodynamic model at 400 mg every 24 hrs. The data set is classed as ADME, organism-based.
Data set [19] has as its system Staphylococcus aureus. Put plainly: Bactericidal activity against Staphylococcus aureus in in vitro pharmacokinetic/pharmacodynamic model assessed as decrease in biofilm bacterial count at 400 mg every 24 hrs. The format is functional. A digest of the protocol:
as §3

For data set [20], the system named is Staphylococcus aureus. Put plainly: Bactericidal activity against Staphylococcus aureus in in vitro pharmacokinetic/pharmacodynamic model assessed as decrease in biofilm bacterial count at 400 mg every 24 hrs measured after 72 hrs. The format is functional. A digest of the protocol:
as §3

Data set [21] can be described thus: AUC (0 to 24 hrs) in Staphylococcus aureus in in vitro pharmacokinetic/pharmacodynamic model at 400 mg every 24 hrs. The format is ADME, organism-based. Also on record: time < 24 hr, dose 400 mg.
The test system of data set [22] is Staphylococcus aureus. Put plainly: Antimicrobial activity against methicillin-resistant Staphylococcus aureus N315 assessed as inhibition of bacterial biofilm formation by CLSI broth microdilution method. The format is functional. In a few lines:
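Biofilm MIC determined using the modified Calgary biofilm device method.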

For data set [23], the system named is Staphylococcus aureus. Description: fCmax in Staphylococcus aureus in in vitro pharmacokinetic/pharmacodynamic model at 600 mg every 24 hrs. The format is ADME, organism-based.
A short description of data set [24]: AUC (0 to 24 hrs) in Staphylococcus aureus in in vitro pharmacokinetic/pharmacodynamic model at 600 mg every 24 hrs. Also on record: dose 600 mg, time < 24 hr. The format is ADME, organism-based.
Data set [25] in a line: Half life in Staphylococcus aureus in in vitro pharmacokinetic/pharmacodynamic model. The data set is classed as ADME, organism-based. A digest of the protocol:
as §2

Data set [26] relates to Staphylococcus aureus. Put plainly: fCmax in Staphylococcus aureus in in vitro pharmacokinetic/pharmacodynamic model. The format is ADME, organism-based. In a few lines: as §2
The nature of data set [27]: AUC (0 to 24 hrs) in Staphylococcus aureus in in vitro pharmacokinetic/pharmacodynamic model. The format is ADME, organism-based. Also on record: time < 24 hr. A digest of the protocol: as §2

Converted amounts (≈) assume the structure as drawn. The source made the active and inactive calls. The rule behind the calls is not given here.

A word on the MIC: it is the lowest concentration found to suppress growth. Low readings indicate inhibition by little substance, high ones a need for much substance. Usually half-life stands for the time in which the quantity being followed falls by half. Low values mean rapid decline, high ones slow decline. The AUC is the area under the concentration-time curve, a measure of exposure. The low end stands for less exposure, the high end for more exposure. As to `CCCCCCCCCC(=O)N[C@@H](Cc1c[nH]c2ccccc12)C(=O)N[C@H](CC(N)=O)C(=O)N[C@@H](CC(=O)O)C(=O)N[C@@H]1C(=O)NCC(=O)N[C@@H](CCCN)C(=O)N[C@@H](CC(=O)O)C(=O)N[C@H](C)C(=O)N[C@@H](CC(=O)O)C(=O)NCC(=O)N[C@H](CO)C(=O)N[C@@H]([C@H](C)CC(=O)O)C(=O)N[C@@H](CC(=O)c2ccccc2N)C(=O)O[C@@H]1C`, the log10CFU/ml in the data set with Staphylococcus aureus [1] stood at 2.78; in the data set on Staphylococcus aureus [4], 2.73; in the data set on Staphylococcus aureus [8], 2.83; in the data set with Staphylococcus aureus [9], 2.2. Besides, the outcome with Staphylococcus aureus [2] was inactive. The MIC with Staphylococcus aureus [3] and against Staphylococcus aureus [6] was 0.125 µg/mL (≈ 0.0771 µM) in each case. The result with Staphylococcus aureus [5] was Active. Moreover, the half-life in data set [7] is 8.21 h. In the data set on Staphylococcus aureus [10], this compound showed a fCmax of 11.79 µg/mL. Besides, the AUC at 24 h in data set [11] is 200000 ng·h/mL. For the same compound, in the data set with Staphylococcus aureus [12], the MBIC came out at 2 µg/mL.

Turning to `CC[C@H]1OC(=O)[C@H](C)[C@@H](O[C@H]2C[C@@](C)(OC)[C@@H](O)[C@H](C)O2)[C@H](C)[C@@H](O[C@@H]2O[C@H](C)C[C@H](N(C)C)[C@H]2O)[C@](C)(OC)C[C@@H](C)C(=O)[C@H](C)[C@@H](O)[C@]1(C)O` [CLARITHROMYCIN], the MIC in the data set with Staphylococcus aureus [3] was over 128 µg/mL. Besides, the fCmax in the data set with Staphylococcus aureus [13] is 1.15 µg/mL. Besides, the half-life in data set [14] is 3.91 h. In addition, in the data set on Staphylococcus aureus [12], the MBIC is over 128 µg/mL. The same compound came in with an AUC at 24 h in data set [15] of 6530 ng·h/mL.

Turning to `COc1c(N2C[C@@H]3CCCN[C@@H]3C2)c(F)cc2c(=O)c(C(=O)O)cn(C3CC3)c12` [MOXIFLOXACIN], the log10CFU/ml amounted to 4.04 in the data set with Staphylococcus aureus [16], 2.33 in the data set with Staphylococcus aureus [17], 2.38 in the data set on Staphylococcus aureus [19] and 4.06 in the data set with Staphylococcus aureus [20]. The compound further returned a fCmax in the data set with Staphylococcus aureus [18] of 2.52 µg/mL. The AUC at 24 h in data set [21] was 44200 ng·h/mL.

The compound `CO[C@H]1/C=C/O[C@@]2(C)Oc3c(C)c(O)c4c(O)c(c(/C=N/N5CCN(C)CC5)c(O)c4c3C2=O)NC(=O)/C(C)=C\C=C\[C@H](C)[C@H](O)[C@@H](C)[C@@H](O)[C@@H](C)[C@H](OC(C)=O)[C@@H]1C` [RIFAMPIN] registered an MIC in the data set with Staphylococcus aureus [6] of under 0.0625 µg/mL. The MBIC in the data set on Staphylococcus aureus [22] is under 0.0625 µg/mL. In the data set on Staphylococcus aureus [23], this compound came in with a fCmax of 3.82 µg/mL. Besides, the area under the curve (AUC) at 24 h in data set [24] came to 19600 ng·h/mL.

Broadly, the AUC(0-t) is the area under the concentration-time curve up to a stated or last time point. Low readings indicate less exposure, high ones more exposure. `CN[C@H](CC(C)C)C(=O)N[C@H]1C(=O)N[C@@H](CC(N)=O)C(=O)N[C@H]2C(=O)N[C@H]3C(=O)N[C@H](C(=O)N[C@H](C(=O)O)c4cc(O)cc(O)c4-c4cc3ccc4O)[C@H](O)c3ccc(c(Cl)c3)Oc3cc2cc(c3O[C@@H]2O[C@H](CO)[C@@H](O)[C@H](O)[C@H]2O[C@H]2C[C@](C)(N)[C@H](O)[C@H](C)O2)Oc2ccc(cc2Cl)[C@H]1O` [VANCOMYCIN] had a half-life in [25] of 5.91 h. Moreover, in the data set on Staphylococcus aureus [26], the fCmax is 22.6 µg/mL. This compound also registered an MIC against Staphylococcus aureus [6] of 0.25 µg/mL (≈ 0.173 µM). For the same compound, in the data set with Staphylococcus aureus [22], the MBIC was 2 µg/mL. Moreover, the AUC(0-t) at 24 h in [27] came out at 193000 ng·h/mL.
